# Screening results deposited in PubChem by Sanford-Burnham Center for Chemical Genomics.
# An excerpt weighted towards active compounds, which were near 1.6% of everything screened.
# PPC-1+TRAIL kill – kills PPC-1 cancer cells in the presence of TRAIL; PPC-1 cells + TRAIL, ATPLite viability luminescence; cell killing (% activity), % at 4 µM or 5 µM; hit rate 0.41% among 220,000; AID 1443;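 active means cell killing above 50% in the first pass at 4 µM, then a duplicate retest at 5 µM averaging 50% or more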;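 further: plate controls were cells with TRAIL plus DMSO for no effect and medium-only wells lacking cells for full effect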
# C8 TRAIL sens – caspase-8 TRAIL sensitization. AID 624354. inhibition (viability loss, TRAIL sensitization), % at 10 µM. hit rate 1% among 360,000. NB7+C8 cells + TRAIL, ATPlite viability luminescence;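 active means compounds causing at least 50% loss of cell viability in the single-dose screen, relative to plate controls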
# FLuc stim CS – firefly luciferase counter-screen for stimulation assays; P08659; ATPlite luciferase biochemical, luminescence, 10 min; 0 = ATP-free wells, 1 = DMSO control; activation factor at 10 µM; 200,000 tested, under 10 active;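 active means luciferase activation factor, scaled between plate controls, of at least 2 with compound at 10 µM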
# Target sequence (P08659 whole entry, looked up): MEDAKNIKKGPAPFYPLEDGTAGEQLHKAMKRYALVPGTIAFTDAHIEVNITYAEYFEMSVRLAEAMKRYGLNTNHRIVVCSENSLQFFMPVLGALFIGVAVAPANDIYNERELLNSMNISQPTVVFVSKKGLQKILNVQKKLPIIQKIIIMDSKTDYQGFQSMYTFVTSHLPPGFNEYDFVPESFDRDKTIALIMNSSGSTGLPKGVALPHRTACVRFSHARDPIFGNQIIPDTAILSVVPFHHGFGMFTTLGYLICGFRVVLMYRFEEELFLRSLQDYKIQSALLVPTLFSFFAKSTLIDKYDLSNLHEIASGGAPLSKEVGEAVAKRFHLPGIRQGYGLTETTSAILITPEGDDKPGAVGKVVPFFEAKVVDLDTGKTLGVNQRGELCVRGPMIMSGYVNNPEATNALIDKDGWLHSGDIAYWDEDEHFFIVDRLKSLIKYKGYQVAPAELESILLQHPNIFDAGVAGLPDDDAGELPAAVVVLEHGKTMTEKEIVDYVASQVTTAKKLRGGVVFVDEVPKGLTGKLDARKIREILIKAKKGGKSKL
#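 Material: Luciferase/luciferin reagent mix; Doses: test compounds dosed from 2 mM stocks in 100% DMSO; Schedule: 10 min incubation after luciferase reagent addition, room temperature; Measured by: luminescence from luciferase reaction; Read-out: luminescence gain marking luciferase activators.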
# FLuc inh counter – Photinus pyralis luciferase inhibition counter-screen. hit rate 1.5% among 200,000. AID 1006. inhibition, % at 10 µM. P08659. ATPLite firefly luciferase biochemical luminescence, 10 min;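 active means inhibition above about 50% when tested at 10 µM, limit read from the data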
# * = called active by the depositor; / = no result shown.
SMILES,PPC-1+TRAIL kill,C8 TRAIL sens,FLuc stim CS,FLuc inh counter
CCN(CC)c1ccc(C(=O)O)cc1,1,-7,1,-4
CCOC(=O)N1CCN(CC(=O)Nc2nc3ccccc3s2)CC1,/,-23,/,/
O=S(=O)(c1ccc(Br)cc1)N1CCN(c2ccc3nnc(-c4ccccc4)n3n2)CC1,-7,51*,1.1,-6
CCOC(=O)c1nn(-c2ccc(F)cc2)cc1O,3,7,0.8,24
Cc1cc(C(=O)CSc2cccc[n+]2[O-])c(C)n1-c1ccccc1,38,46,0.2,80*
CC(C)(C)n1nnnc1C(c1ccccc1)N1CCN(c2ncccn2)CC1 (configuration not stated),/,9,/,/
C(=N\Nc1ccccn1)/c1ccc(N2CCOCC2)cc1,10,18,0.3,74*
O=C(NCCc1cccs1)c1ccc(Cl)cc1,13,38,/,/
N/C(=N\OC(=O)c1cccc(Br)c1)c1ccncc1,15,2,0.6,39
CC(C)c1ccc(C(=O)NN2C(=O)C3CCCCC3C2=O)cc1 (configuration not stated),18,23,0.2,80*
CCOC(=O)c1ccc(NC(=O)c2nc[nH]c2C(=O)NCCCCCNC(=O)OC(C)(C)C)cc1,12,52*,/,/
CCN(CC)c1ccc(/C=N/Nc2nc(C)cc(=O)[nH]2)c(O)c1,58*,49,0.7,25
CC(C)(C)OC(=O)[C@H](Cc1ccccc1)NC(=O)c1nc[nH]c1C(=O)N[C@@H](Cc1ccccc1)C(=O)OC(C)(C)C,11,12,/,/
O=C(O)c1ccc(/C=N/NC(=O)c2ccc(F)cc2)cc1,5,-12,/,/
COc1ccc(C=C2C=C(C(C)(C)C)C(=O)C(C(C)(C)C)=C2)cc1OC,/,87*,/,/
O=C(NC(=O)c1ccccc1)Nc1ccccc1,/,54*,/,/
O=c1c2ccccc2cnn1-c1ccc(Br)cc1,32,20,0.5,48
COC(=O)c1c(NC(=O)c2ccc(C(=O)c3ccccc3)cc2)sc2c1CC(C)(C)NC2(C)C,/,46,/,/
COc1ccc2nc(C)cc(N/N=C/c3cccc(OC)c3O)c2c1,/,51*,/,/
O=C1NC(=S)S/C1=C/c1ccc(N2CCOCC2)o1,25,17,0.4,64*
CC(C)c1onc(C(=O)N2CCN(C(c3ccccc3)c3ccccc3)CC2)c1[N+](=O)[O-],-7,91*,1,4
C=C(C)c1nc(Oc2ccccc2)nc(Oc2ccccc2)n1,/,55*,/,/
CC(CC(=O)NNC(=O)c1ccncc1)c1ccccc1 (configuration not stated),/,15,/,/
COc1ccc2nc(N3C(=O)CNC3=S)sc2c1,35,50*,/,/
COc1ccc(-c2cc(C(=O)Nc3ccc(C)c(C)c3)no2)cc1,/,-1,/,/
SMILES,PPC-1+TRAIL kill,C8 TRAIL sens,FLuc stim CS,FLuc inh counter
O=C(COc1ccc(Cl)cc1Cl)N/N=C/c1cccnc1,/,-15,/,/
COc1ccc(NS(=O)(=O)c2cccc(C(=O)N/N=C/c3c(F)c(F)c(F)c(F)c3F)c2)cc1,/,66*,/,/
C[C@H](O)[C@@H]1C(=O)N2CCc3c([nH]c4ccccc34)[C@@H]2C[C@@H]1N(C)S(=O)(=O)c1ccccc1,/,41,/,/
CCN(CC)c1ccc2cc(-c3nc4ccccc4n3C)c(=O)oc2c1,13,29,0.8,24
OCC1OC(n2cnc3c(NCc4ccccc4O)ncnc32)C(O)C1O (configuration not stated),/,76*,/,/
Cc1ccc(C(=O)Nc2ccc(O)cc2C(=O)O)cc1C,36,31,0.3,69*
Cc1ccc(C)c(-n2cc[nH]c2=S)c1,-4,-4,1,3
O=c1ccc(-c2ccc(S(=O)(=O)N3CCN(c4ccccc4)CC3)o2)n[nH]1,/,-6,/,/
COc1cnn(-c2ccc(F)cc2)c(=O)c1Br,18,1,1,0
C(=N\NC1=Nc2cccc3cccc1c23)/c1ccccn1,37,71*,0.3,66*
CC(=O)c1ccc(Nc2ccc(-c3ccccc3F)nn2)cc1,18,48,0.4,58*
Cc1cc(C)nc(SCc2cc(=O)c(OC(=O)c3ccco3)co2)n1,-7,19,1.1,-8
N/C(=N\N=C\c1ccc(O)c(O)c1)c1nonc1N,1,-2,/,/
COc1ccccc1-c1noc(-c2ccncc2)n1,15,1,0.8,16
COc1ccc(N=Nc2ccc3ccccc3c2)c(O)c1,/,47,/,/
CC(C)c1ccc(/C=C/C(=O)Nc2nncs2)cc1,29,74*,0.4,59*
Cc1c(C(=O)NC(=S)N(Cc2ccccc2)c2ccccn2)cccc1[N+](=O)[O-],/,-3,/,/
COc1ccc2[nH]c3c(c2c1)CCNC3=O,/,-7,/,/
NS(=O)(=O)c1ccc(N=Nc2c(-c3ccccc3)[nH]n(-c3nc(-c4ccccc4)cs3)c2=O)cc1,15,54*,1.1,-5
COc1ccc(S(=O)(=O)NNc2nc(C)cc(C)n2)cc1Br,/,-11,/,/
COc1cc2cc3c(N)c(C(=O)NCc4ccco4)sc3nc2cc1OC,10,9,1,-4
CCN(CC)C(=O)C1=C(C)N(Cc2ccc(OC)cc2)C(=O)C(CC(=O)NC(c2ccccc2)c2ccccc2)C1 (configuration not stated),/,8,/,/
Cc1ccc(C(=O)c2coc3c2C(=O)C(=O)c2ccccc2-3)cc1,-8,-5,1,-2
CCOC(=O)/C=C(\C)Sc1cc(O)c2ccccc2c1O,35,72*,/,/
CN(C)CCNCCCNc1c2ccccc2nc2cccc([N+](=O)[O-])c12,/,61*,/,/
SMILES,PPC-1+TRAIL kill,C8 TRAIL sens,FLuc stim CS,FLuc inh counter
COc1cccc(C(=O)Nc2ccc(C3CC3(Cl)Cl)cc2)c1 (configuration not stated),21,49*,0.4,58*
Clc1ccc(-c2cn3c(n2)-c2ccccc2C3)cc1Cl,18,44,0.3,66*
COc1ccc(C=Cc2ccc3ccccc3n2)c(OC)c1,/,70*,/,/
COc1ccc(-c2cc(C(=O)Nc3cccc(O)c3)no2)cc1,/,73*,/,/
C#CCOCCOCCOCCNc1nc(N2CCN(C(=O)CCCCCCCCCCNC(=O)Cn3cc(C[C@@H](C)O)nn3)CC2)nc(N2CCN(C(=O)CCCCCCCCCCNC(=O)[C@H](CCCCN)n3cc(C[C@@H](C)CC)nn3)CC2)n1,/,86*,/,/
N/C(=N\OC(=O)CCC1CCCC1)c1ccccn1,8,-1,0.2,84*
O=C(COC(=O)CNC(=O)c1ccccc1Cl)NC1CC1,/,-19,/,/
CN1CCC(N(C)C(=O)c2cc(=O)c3ccccc3o2)CC1,1,5,1.1,-6
O=C(NCc1ccc2c(c1)OCO2)C(=O)NCC1OCCCN1S(=O)(=O)c1ccccc1 (configuration not stated),/,-15,/,/
Cc1ccc(C)c(OCCC(=O)Nc2cccc(S(=O)(=O)N3CCCCC3)c2)c1,/,4,/,/
Cn1c(N)c(C(=O)COC(=O)c2cc(S(=O)(=O)N3CCOCC3)ccc2F)c(=O)n(C)c1=O,/,64*,/,/
O=S(=O)(c1ccc(Br)c2ccccc12)N1CCCC1,/,-4,/,/
CCOC(=O)C1CCN(C(=O)COC(=O)c2nn(C)c(=O)c3ccccc23)CC1,/,5,/,/
O=C(/C(C=Nc1ccc(F)cc1)=C(/O)c1ccco1)C(F)(F)F,10,15,0.2,79*
CCn1cc(CN2CCC(n3nccc3NC(=O)C3CCCC3)CC2)cn1,/,-13,/,/
CCN(C(=O)COC(=O)c1cc(-c2ccc3cc(OC)ccc3c2)nc2ccccc12)C1CCS(=O)(=O)C1 (configuration not stated),83*,/,0.2,76*
Cc1ccsc1C(=O)Nc1ccc2c(c1)OCCO2,31,71*,0.2,79*
